Only some compounds are listed: those with a hit (about 2% of all), similar ones and a draw of the others.
Plk1 PBD FP = blocks phosphopeptide binding to human Plk1 polo box domain; P53350; Plk1 PBD phosphopeptide binding, fluorescence polarization; inhibition, %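 (tested at about 20 µM)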; hit rate 0.13% among 97,000; AID 693; in the data active = inhibition above about 34%, passing the limit was not always enough
EphB4 antag = antagonists of human EphB4-ephrin-B2 interaction. EphB4 LBD / TNYL-RAW-Alexa532 peptide, fluorescence polarization. inhibition, % at 7 µM. hit rate 0.15% among 97,000. AID 720;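 active = inhibition above the screen-wide mean inhibition plus 3 SD, cut at about 15% in these data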
PTPN22 inh 2 = LYP (human) phosphatase inhibition; recombinant LYP catalytic domain, DiFMUP fluorescence; inhibition, % at 2 µM; hit rate 0.21% among 96,000;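 active = inhibition at 2 µM at or above a set limit, the screen mean plus 3 SD, cut at about 24% in these data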
PLK1 kinase inh = PLK1 (human) kinase inhibition; recombinant PLK1 kinase, TR-FRET peptide phosphorylation; inhibition, % at 10 µM; hit rate 0.53% among 97,000; AID 619;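 active = inhibition of 50% or more in the single-concentration screen; inactive = inhibition below 50%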
PTPN22 act = activators of human LYP (PTPN22) phosphatase. activation, % at 2 µM. recombinant LYP, DiFMUP fluorescence; 0 = plate median, 100 = signal doubled. Q9Y2R2. hit rate 0.11% among 96,000;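 active = activation at 2 µM above a set limit, the mean plus 5 SD, cut at about 37% in these data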
Rev-RRE block = HIV Rev-RRE protein-RNA interaction inhibition; P05866; Rev peptide-RRE RNA binding, FRET; inhibition, % at 8 µM; hit rate 0.79% among 97,000;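 active = inhibition above the screen-wide mean plus 3 SD, cut at about 35% in these data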
Target sequence (P05866 whole entry, looked up): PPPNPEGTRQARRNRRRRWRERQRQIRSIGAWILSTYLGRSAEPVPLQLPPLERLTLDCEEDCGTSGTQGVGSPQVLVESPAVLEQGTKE
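Assay system: Labelled RRE RNA duplex and labelled Rev peptide | Times: 5 min preincubation and 15 min binding, 25 °C | Detection: FRET, ex 480 nm, em 540 and 671 nm | Evaluation: % inhibition of FRET ratio versus controls | Benchmarks: DMSO wells as 0% and neomycin B wells as 100% inhibition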
Of the large screens only hits and unclear results are named; the others gave an inactive call; [ ] = dose if it differs, or a comment.

N#C/C(=C/c1ccc(N2CCCCCC2)o1)c1ccc(F)cc1	Rev-RRE block 73
Cc1ccc2nc3c(c(C(=O)O)c2c1)CCC3	none
OCCCNC(=S)Nc1ccc2nc(-c3ccccn3)c(-c3ccccn3)nc2c1	Rev-RRE block 36
Cc1oc(-c2ccc(Cl)cc2)nc1CN1CCC(C(=O)NCCCN2CCCC2=O)CC1	none
CC1=CC2=C(OC1N(C)C)c1cccc3cccc(c13)C2=O (stereo not given)	Rev-RRE block 48
Cn1c(=O)c2ncn(CC(=O)Nc3ccc4c5c(cccc35)CC4)c2n(C)c1=O	Rev-RRE block 46
COCCNC(=O)c1cc2c3ccccc3n(C)c2s1	none
O=C(Nc1ccc2oc(-c3ccc(Cl)c(Cl)c3)nc2c1)c1ncn[nH]1	PTPN22 inh 2 40
CCc1cccc(C)c1NC(=O)CN1C(=O)c2ccccc2S1(=O)=O	PLK1 kinase inh 69 (no result: PTPN22 inh 2, PTPN22 act)
Cc1ccc(-n2c3c(cc(C(=O)NC4CCSC4=O)c2=O)C(=O)CCC3)cc1 (stereo not given)	none
Cc1cccc(S(=O)(=O)C(C#N)c2nc3ccccc3nc2N2CCCC2)c1 (stereo not given)	Rev-RRE block 82[fluorescence artefact?]
Cc1ccc(OCCSc2ncnc3nc[nH]c23)cc1	PLK1 kinase inh 56
COc1cccc(-c2csc3nc[nH]c(=O)c23)c1	PLK1 kinase inh 61
Cc1ccc(CNC(=O)Cn2ccc3ccccc3c2=O)o1	none
CC(NC(=O)Nc1ncccn1)(C(F)(F)F)C(F)(F)F	none
CC(/C=N/n1c(C2CCCCC2)n[nH]c1=S)=C\c1ccccc1	PTPN22 inh 2 26
Fc1ccc2c(c1)C1C=CCC1C(c1cc3c(cc1Br)OCO3)N2 (stereo not given)	none
COc1ccc(C2C(C#N)=C(N)Oc3n[nH]c(C)c32)cc1Cn1cc([N+](=O)[O-])cn1 (stereo not given)	none
COC(=O)CN(n1cnnc1)S(=O)(=O)c1ccccc1	none
CCOC(=O)c1c(C)[nH]c(C)c1C(=O)COC(=O)CCOc1ccccc1OC	PLK1 kinase inh 65
Cc1ccc(CO/N=C\Cc2snc(Sc3ncc(C(F)(F)F)cc3Cl)c2C#N)cc1	Rev-RRE block 60
O=C1CCCc2c1nn(-c1ccccc1)[n+]2[O-]	none
Cn1/c(=N/N=C/c2ccc([N+](=O)[O-])cc2)sc2ccccc21	Rev-RRE block 58
COC(=O)CSc1nc(C)cc(Oc2ccccc2)n1	PLK1 kinase inh 59 (no result: PTPN22 inh 2, PTPN22 act)
CC1=CCC2C(=O)N(c3nc4ccccc4n3C)C(=O)C2C1 (stereo not given)	none
C=CCn1c(=O)/c(=C/c2ccc(O)cc2)s/c1=C(/C#N)c1nnc2n1CCCCC2	Rev-RRE block 73
CC(=Nc1cccc(O)c1)c1sc2ccccc2c1O	Rev-RRE block 48
Cc1oc(-c2ccccc2)nc1CS(=O)CC(=O)N1CCc2ccccc2C1 (stereo not given)	PLK1 kinase inh 66 (no result: PTPN22 inh 2, PTPN22 act)
Cc1nn(-c2ccccc2)c(C)c1/C=N/NC(=O)c1cc(C2CC2)[nH]n1	none
O=C(c1ccco1)N1CCN(S(=O)(=O)c2ccc3[nH]c(=O)oc3c2)CC1	none
Cc1oc(-c2ccc(Cl)cc2)nc1CN1CCC(C(=O)N2CCc3ccccc3C2)CC1	none
CCCCNS(=O)(=O)c1ccc(NS(=O)(=O)c2c(C)cc(C)cc2C)cc1	PTPN22 inh 2 28
CCOC(=O)c1c(Nc2ccc(Cl)cc2)sc(/C=C2\C=Nc3ccccc32)c1O	Rev-RRE block 40
CC1CCCCN1c1cc(C#N)c(C#N)cc1[N+](=O)[O-] (stereo not given)	none
Cc1nn(-c2cccc(C(F)(F)F)c2)c(Cl)c1/C=N/n1cnnc1	Rev-RRE block 36
COc1ccc(C2C=C(c3ccc(C)cc3)Nc3ncnn32)cc1 (stereo not given)	Rev-RRE block 56
CCC(=O)c1ccc(OCC(O)CN2CCOCC2)cc1 (stereo not given)	none
O=C(Nc1c(Cl)cc(Cl)cc1C(=O)NCc1cccnc1)c1ccc(Cl)cc1Cl	Plk1 PBD FP 57
COCCOc1nc2c(c(=O)n(C)c(=O)n2C)n1Cc1cccc(OC)c1	none
Cc1ccc(-c2nc(C3CCN(S(=O)(=O)c4ccc(C(C)(C)C)cc4)CC3)no2)cc1	none
Cc1ccc(C(=O)Nc2nc(=O)n(C(=O)C3CC3)s2)cc1	none
Cc1ccnc(SCCn2c(N3CCCCC3)nc3c2c(=O)n(C)c(=O)n3C)n1	EphB4 antag 20
CCOc1ccc(N2C(=O)c3ccccc3C2=O)cc1	none
COc1ccc2[nH]c(=O)c(CN(C3CCCCC3)C(c3nnnn3Cc3ccco3)C(C)C)cc2c1 (stereo not given)	Rev-RRE block 43
COc1cccc(/C=N/NC(=O)c2ccc(-c3ccccc3)cc2)c1O	PTPN22 inh 2 28
COc1ccccc1-c1c(C)oc2cc(OC(=O)c3ccco3)ccc2c1=O	none
CCN1CCN(c2ccc(NC(=O)c3cccc4ncccc34)cc2)CC1	none
O=C(COC(=O)[C@H](Cc1ccccc1)NC(=O)c1ccco1)NC(c1ccccc1)c1ccccc1	none
CCOC(=O)c1ccc(NC(=S)NCCc2ccccc2)cc1	none
COCCNC(=O)CS(=O)(=O)Cc1nc(-c2ccc(C)cc2)oc1C	PLK1 kinase inh 67 (no result: PTPN22 inh 2, PTPN22 act)
COC(=O)c1c(C(=O)OC)c2n(c1C)CCC2	none
CC(CN(C)Cc1ccccc1)OC(=O)C1COc2ccccc2O1 (stereo not given)	PLK1 kinase inh 62 (no result: PTPN22 inh 2, PTPN22 act)
CCOC(=O)C1CCCN(c2c(Nc3ccc(OCC)cc3)c(=O)c2=O)C1 (stereo not given)	none
COC(=O)c1ccc(C2c3c(oc4ccccc4c3=O)C(=O)N2CCCN2CCOCC2)cc1 (stereo not given)	none
N#CC1=C(N)OC2=C(CC/C2=C\c2ccccc2)C1c1ccccc1 (stereo not given)	Rev-RRE block 136[fluorescence artefact?]
COc1ccc2[nH]c(=O)c(CN(Cc3ccccc3)Cc3nnnn3CC3CCCO3)cc2c1 (stereo not given)	EphB4 antag 16
Cc1[nH]nc2c1C(c1ccoc1)C(C#N)=C(N)O2 (stereo not given)	PLK1 kinase inh 55
CCCc1cc(=O)[nH]c(SCC)n1	none
Cc1ccc(-c2nc(CS(=O)(=O)CC(=O)NC3CCCCC3C)c(C)o2)cc1 (stereo not given)	PLK1 kinase inh 54 (no result: PTPN22 inh 2, PTPN22 act)
O=C(COc1ccccc1)Nc1nnc(-c2ccccc2)o1	none

Bioassay records: PubChem, several laboratories
